Sampled rows, rich in hits. Any-hit rate of the full collection: about 2.4%.
HNF4A DNA FP: change in binding of human HNF4A to DNA, primary screen, biochemical, fluorescence polarization, FITC-DNA | 1 h | activity change, % at 10 µM | actives 0.3% (n = 360,000) | AID 1224865, 2016; in the data active means activity change above about 30%, passing the limit was not always enough
Rin1 Abl inh: inhibitors of Rin1-Abl protein binding, primary screen, biochemical, TR-FRET; inhibition, % at 7.35 µM; Tyrosine-protein kinase ABL1 (Homo sapiens) + Ras and Rab interactor 1 (Homo sapiens), …; actives 0.4% (n = 360,000); in the data active means inhibition above about 5%, passing the limit was not always enough
CSN deneddyl inh: inhibitors of CSN-mediated cullin deneddylation, primary screen, biochemical, fluorescence polarization, uHTS. COP9 signalosome complex subunit 5 (Homo sapiens), Q92905. Purified CSN, SCF-Nedd8-OG deneddylation. inhibition, % at 12.5 µM. actives 0.38% (n = 360,000);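 active means pattern-corrected inhibition above about 35%, with an unprinted fluorescence ratio check between 0.5 and 1.5, limit read from the data, passing the limit was not always enough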
Target sequence (Q92905 whole entry, looked up, one chain of several): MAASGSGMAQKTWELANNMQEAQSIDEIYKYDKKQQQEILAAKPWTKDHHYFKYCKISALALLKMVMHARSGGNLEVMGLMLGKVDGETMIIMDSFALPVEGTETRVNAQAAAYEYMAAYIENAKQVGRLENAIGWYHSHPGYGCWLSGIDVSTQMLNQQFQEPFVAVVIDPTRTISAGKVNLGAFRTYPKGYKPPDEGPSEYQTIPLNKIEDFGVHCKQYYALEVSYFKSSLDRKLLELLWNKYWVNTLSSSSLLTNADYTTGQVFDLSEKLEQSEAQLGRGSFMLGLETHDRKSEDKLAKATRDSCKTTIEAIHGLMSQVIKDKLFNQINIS
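Test system: Human Csn5 produced in HEK293T cells | Compound: 12.5 µM single point | Times: 90 min, room temperature | Signal: Fluorescence polarization readout | Read-out basis: % inhibition of substrate cleavage by Csn5 | Controls: no-enzyme wells high, enzyme-with-substrate wells low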
Rpn11 block: Rpn11 (PSMD14) deubiquitinase inhibitors, primary screen, biochemical, fluorescence polarization, uHTS | human 26S proteasome, Ub4-pepOG fluorescence polarization; 20S core pre-blocked with epoxomicin | inhibition, % at 20 µM | actives 0.59% (n = 360,000) | AID 588493, 2011;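 active means inhibition at 20 µM, scaled to each plate's controls, above about 33%, limit read from the data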
Neddylation inh: inhibitors of cullin neddylation, primary screen, biochemical, TR-FRET, uHTS, NAE and Ubc12; actives 0.58% (n = 360,000); inhibition, % at 25 µM; in the data active means inhibition above about 36%
TPT1 inh: Candida albicans TPT1 enzyme inhibitors, primary screen, biochemical, fluorescence polarization; recombinant caTPT1, FP RNA substrate dephosphorylation; inhibition, % at 5 µM; actives 0.81% (n = 300,000);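 active means inhibition above the mean of all tested compounds plus 3 SD, set per screening campaign, cut at about 24% in these data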
TPT1 inh confirm: Candida albicans TPT1 inhibitors, confirmation, biochemical, fluorescence polarization, triplicate; inhibition, % at 5 µM; recombinant caTPT1, RNase T1 coupled; actives 74% (n = 2,400); shares compounds with TPT1 inh;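 active means inhibition above the primary screen limit, the mean inhibition of all tested compounds plus 3 SD, cut at about 25% in these data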
RNase T1 inh: RNase T1 inhibitors, counter-screen for TPT1 inhibitor project, biochemical, fluorescence polarization; AID 2153, 2009; actives 83% (n = 2,400); shares compounds with TPT1 inh; RNase T1 cleavage, 1536-well; inhibition, % at 5 µM;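 active means inhibition above the solvent-only control well mean plus 3 SD, limit set per screening run, cut at about 23% in these data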;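 further: inhibitors block cleavage so intact labeled substrate keeps polarization high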
Target sequence (P00651 whole entry, looked up): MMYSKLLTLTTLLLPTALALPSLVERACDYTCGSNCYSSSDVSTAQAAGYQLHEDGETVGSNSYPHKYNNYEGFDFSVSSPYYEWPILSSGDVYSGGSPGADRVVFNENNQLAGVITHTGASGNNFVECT
Numbers stand for hits; - = inactive; . = no result shown; + = active, no number.

SMILES	HNF4A DNA FP	Rin1 Abl inh	CSN deneddyl inh	Rpn11 block	Neddylation inh	TPT1 inh	TPT1 inh confirm	RNase T1 inh
CC(OC(=O)/C(C#N)=C/c1ccc(N(C)C)cc1)C(=O)N(C)Cc1ccccc1 (configuration not stated)	-	-	-	.	-	107.1	114.8	114.1
O=C(CCCN1C(=O)/C(=C/c2ccccc2)SC1=S)Nc1ccc(C(=O)O)c(O)c1	-	-	-	-	-	-	.	.
CC1CCCN(S(=O)(=O)c2ccc(C(=O)Nc3sc4c(c3C(N)=O)CCN(C)C4)cc2)C1 (configuration not stated)	-	-	-	-	-	73.5	64.1	71.3
COC(=O)CSCc1nc2ccccc2[nH]c1=O	-	-	-	-	-	64	61	72
N#Cc1c(N)n(CCNC(=O)c2cccs2)c2nc3ccccc3nc12	-	-	-	-	.	62.9	44.7	59.1
O=C(/C=C/c1ccc(Br)cc1)c1ccco1	-	-	-	-	-	-	.	.
Cc1ccc(N(C(=O)CCC(=O)Nc2cc(C)on2)C(C(=O)NC2CCCC2)c2ccccc2)cc1 (configuration not stated)	-	-	-	-	-	-	.	.
N#Cc1ccccc1Cn1c(=O)n(CCC(=O)NCc2ccco2)c(=O)c2ccccc21	-	-	-	-	-	+	-	25.2
N=c1c(C(=O)NC2CCCC2)cc2c(=O)n3ccccc3nc2n1C1CCCC1	-	-	-	-	-	-	.	.
CNC(=O)c1c(NC(=O)c2ccc(S(=O)(=O)N3CCCC3)cc2)sc2c1CCN(C(C)C)C2	.	.	.	.	.	148.0	153.1	145.2
CCOC(=O)c1c(NC(=O)Cc2ccccc2)sc2c1CCN(C)C2	-	-	-	-	-	-	.	.
O=c1c(/C=C(\O)c2ccc(F)cc2)nc2ccccc2n1-c1ccccc1	-	-	-	.	-	62.2	79.5	75.2
CN1CCc2c(sc3nc(SCC(=O)NCc4ccco4)n(-c4ccccc4)c(=O)c23)C1	-	-	-	.	-	30	38	51
Cc1ccc(C(=O)NNCC(=O)Nc2ccc(Cl)cc2F)cc1	-	-	-	-	-	.	.	.
CC(C)CC1NC(=O)N(Cc2nc3ccccc3s2)C1=O (configuration not stated)	-	-	-	-	-	-	.	.
CNc1ccc(Br)cc(C(=O)/C=C/c2cccc(OC)c2)c1=O	-	-	-	-	-	42	61	74
CC(NC(=O)/C(=C/c1cccc([N+](=O)[O-])c1)NC(=O)c1ccco1)C(=O)O (configuration not stated)	-	-	-	-	-	130	-	-
CC(C)N1CCc2c(sc(NC(=O)c3ccc(S(=O)(=O)N4CCOCC4)cc3)c2C(N)=O)C1	-	-	-	-	-	36.1	43.1	55.6
CNc1ccc(Br)cc(C(=O)/C=C/c2ccc(Cl)cc2Cl)c1=O	-	-	-	-	-	69	58	72
CCn1ncc(Br)c1C(=O)Nc1cc(C)cc(C)c1	-	-	-	-	-	34.2	-	-
COc1ccc(S(=O)(=O)NNS(=O)(=O)c2ccc(OC)c(OC)c2)cc1OC	-	-	-	-	-	.	.	.
COc1ccc2cc(C(=O)C3CCCN(C(=O)c4cnccn4)C3)ccc2c1 (configuration not stated)	-	-	-	-	.	-	.	.
Cc1nc(C(N)=O)c(N)n1CCc1ccccc1	-	-	-	-	-	-	.	.
COC(=O)c1sc(NC(=O)/C=C/c2ccc(C)cc2)nc1C	-	-	-	-	.	-	.	.
COc1ccc(-c2ccc(C3C(C#N)=C(N)Oc4n[nH]c(C)c43)o2)cc1 (configuration not stated)	61.0	-	-	73.2	-	110.9	99.0	101.4
SMILES	HNF4A DNA FP	Rin1 Abl inh	CSN deneddyl inh	Rpn11 block	Neddylation inh	TPT1 inh	TPT1 inh confirm	RNase T1 inh
Cc1cc2oc(=O)cc(CN3CCCc4ccccc43)c2cc1C	-	-	-	.	-	48	43	53
CN(C(=O)c1ccc(NC(=O)Cc2ccc(NC(=O)C3CCCN(C(=O)C4CC4)C3)cc2)cc1)C1CCCC1 (configuration not stated)	-	-	-	-	-	.	.	.
Nc1ccc(N=Nc2ccc(N)cc2)cc1	-	-	-	-	-	-	.	.
O=C(c1ccc2nc(-c3ccco3)c(-c3ccco3)nc2c1)N1CCN(c2ccccc2)CC1	-	-	-	-	-	-	.	.
Cc1nc2ccsc2c(=O)n1-c1cccc(Cl)c1	-	-	-	-	-	-	.	.
COc1cc(O)c(C(C)=O)c(OC)c1	-	-	-	-	-	.	.	.
C=CCn1c(=O)/c(=C/c2ccc(O)cc2)s/c1=C(/C#N)c1nnc2n1CCCCC2	79.5	-	97.5	.	-	118.5	119.1	116.1
CN1CCN(S(=O)(=O)c2cccc(C(=O)Nc3sc4c(c3-c3nc5ccccc5[nH]3)CCCC4)c2)CC1	-	-	-	-	-	32.9	34.8	48.0
Cc1ccc(CSCC2Nc3ccc(C(=O)N4CCN(c5cccc(C)c5)C(C)C4)cc3NC2=O)cc1 (configuration not stated)	.	.	.	.	.	110	-	33
Cc1ccc(Cc2ccccc2C(=O)O)cc1	-	-	-	-	-	.	.	.
CCOC(=O)C1=C(O)CSC1=Nc1ccccc1	-	-	-	-	-	26.8	-	27.4
NC(=O)c1sc2nc(-c3cccs3)ccc2c1N	-	-	-	-	-	-	.	.
CC(C)Nc1ccc(C(CC(N)=O)NC(=O)Cc2cccc3ccccc23)cc1[N+](=O)[O-] (configuration not stated)	-	-	-	.	-	74.5	85.0	94.7
COc1ccc(NC(=S)NNc2ccc(S(=O)(=O)Nc3ccccc3C(=O)O)cc2[N+](=O)[O-])cc1	-	-	-	-	-	-	.	.
COc1ccc(N=Cc2c(O)ccc3ccccc23)cc1	72.1	-	50.7	.	-	111.5	90.2	110.4
Cc1cc(C)c2nc(-c3ccccn3)cc(C(=O)n3cccn3)c2c1	-	-	-	-	.	-	.	.
Cc1ccc(NS(=O)(=O)c2ccc(Br)s2)nc1	-	-	-	-	-	-	.	.
